# Cneo AK release = causes C. neoformans cell lysis. AID 651654. adenylate kinase release luminescence, 4 h; normalised: neutral wells 0, clomiphene wells 100. hit rate 0.2% among 360,000. lysis activity, % at 15 µM;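 active = mean lysis activity across replicates of at least 80%, whatever share of replicates individually reach that level; inactive = mean lysis activity below 80%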
#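 Schedule: static 4 h at 37 °C with compound, 1 h detection; system: C. neoformans cells; benchmarks: Clomiphene as positive control; buffer or medium: fresh YPD medium; measure: luminescence rise reflecting yeast cell lysis; measured by: luminescent adenylate kinase detection reagent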
# PGC1a acetyl inh = PGC1a acetylation modulation, inhibitor mode | U2OS PGC1a acetylation, AlphaScreen anti-acetyl-lysine; with virally co-expressed GCN5 acetyltransferase | inhibition, % at 15.6 µM | hit rate 0.17% among 350,000 | AID 651687;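 active = every replicate shows inhibition of at least 40%; inconclusive = mean inhibition at least 40% but some replicate below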
# HIV Env fusion = inhibitors of HIV Env-mediated cell fusion. hit rate 1.1% among 360,000. inhibition, % at 12.3 µM. HeLa-JRFL Env/CEM21 cell fusion, luciferase;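 active = mean replicate inhibition score of at least 50 and every replicate individually at or above 50; inconclusive = only one of the two criteria met; inactive = mean below 50 and not all replicates reaching 50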
# Ecoli rRNA inh = inhibits bacterial ribosomal RNA function over humanized ribosomes | E. coli WT GFP vs humanized-ribosome RFP mutants, fluorescence, 24 h; active compounds read low; DMSO median 0, no signal -100 | GFP signal change (wild-type ribosome), % (test concentration not listed) | hit rate 1.6% among 350,000;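 active = significant combined selectivity score with lowered wild-type GFP, culture density cut under 30%, mutant RFP and density less affected; inactive = any of these conditions unmet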
# FGF22 binding = shifts melting point of recombinant human FGF22; recombinant FGF22 thermal shift, SYPRO orange fluorescence; percent of sucrose octasulfate shift, DMSO zero; Q9HCT0; activity (Tm shift, normalised), % at 9.99 µM; hit rate 1.5% among 340,000;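 active = mean Tm shift, scaled 0 neutral to 100 positive control, at about 1.3% or above, every replicate too, limit read from the data; inconclusive = no clear call, values can overlap the other calls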
# Target sequence (Q9HCT0 whole entry, looked up): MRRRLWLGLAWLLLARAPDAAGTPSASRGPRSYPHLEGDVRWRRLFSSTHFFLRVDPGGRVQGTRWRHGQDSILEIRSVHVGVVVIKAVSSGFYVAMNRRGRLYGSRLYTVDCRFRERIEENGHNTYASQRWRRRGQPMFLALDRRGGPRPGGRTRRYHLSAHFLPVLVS
# ERAP1 inh = inhibitors of human ERAP1 aminopeptidase. recombinant ERAP1, Leu-AMC fluorescence, 60 min. inhibition, % at 10.7 µM. hit rate 0.15% among 340,000. AID 652197;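 active = mean replicate inhibition of at least 30%, or all replicates individually reaching that 30% level; inactive = mean below 30% and not every replicate reaching it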
# Hits are given with their value; i = inactive; ? = inconclusive; nt = no result shown; ! = not active in a repeat; [ ] = another dose, or the depositor's remark. This is a sample that favours compounds with a hit; in the whole collection about 3.5% have one here.
SMILES,Cneo AK release,PGC1a acetyl inh,HIV Env fusion,Ecoli rRNA inh,FGF22 binding,ERAP1 inh
C[C@H](CO)N1C[C@H](C)[C@H](CN(C)S(=O)(=O)c2cccs2)Oc2ncc(Br)cc2C1=O,i,i,i,i,i,i
O=C1Nc2ccccc2N=C(c2ccccc2)C1N(Cc1ccc(F)cc1)C(=O)c1cccnc1 (stereo not given),i,40.5,i,i,i,i
CN(CCc1ccccn1)C(=O)CC1C(=O)NCCN1Cc1ccc(-c2ccccc2)cc1 (stereo not given),nt,i,i,nt,43.8,i
CS(=O)(=O)N1CCc2cc(-c3csc(NC(=O)C(c4ccccc4)c4ccccc4)n3)ccc21,i,i,nt,nt,nt,nt
Cc1ccc(NC(=O)COC(=O)c2ccccc2Cl)cc1S(=O)(=O)N(C)C,nt,i,i,-34,i,i
O=C(c1ccc(C(F)(F)F)cc1)N1CCC(=O)N(C(COCc2ccc(Cl)cc2)Cc2ccccc2)CC1 (stereo not given),i,nt,i,i,i,i
COc1cc2nc(NC(=O)c3ccccc3)[nH]c(=O)c2cc1OC,i,i,i,nt,nt,nt
CCCCc1cc(=O)oc2c(CN(C)C)c(O)ccc12,i,i,i,nt,nt,nt
COc1ccc(C#Cc2ccc3c(c2)O[C@H](CN(C)C(=O)c2ccccn2)[C@H](C)CN([C@H](C)CO)S3(=O)=O)cc1,i,i,i,i,i,i
N#Cc1cc2c(nc1SCc1ccccc1)CCCCC2,i,i,nt,nt,nt,nt
O=C(O)CC(CC(=O)Nc1ccc(-c2ccccc2)cc1)c1ccccc1 (stereo not given),i,i,i,i,i,i
C#CCNC(=O)C1=C[C@@H](c2ccc(C#C)cc2)C[C@@H](OCCCCO)O1,i,i,i,nt,nt,nt
Cc1ccc(NC(=O)N[C@H](C(=O)O)C(C)C)c(C)c1,i,i,i,i,i,i
C[C@@H]1CN([C@@H](C)CO)C(=O)c2cc(NS(=O)(=O)c3ccc(F)cc3)ccc2O[C@H]1CN(C)Cc1ccc(C(F)(F)F)cc1,nt,i,i,i,nt,nt
COC(=O)[C@@]1(C)[C@H]2C(=O)N(Cc3ccccc3)C(=O)[C@H]2[C@H]2CN=C(SCc3ccc(C#N)cc3)N21,i,i,75,i,i,i
Cn1c(-c2ccccc2)c(C(=O)CCl)c2ccccc21,nt,i,64.4,i,44.3,i
COC(=O)c1ccccc1NC(=O)c1cc[n+](C)cc1,i,i,i,i,i,i
CCC(=O)N1CC2(C1)[C@@H](c1ccc(-c3cccc(C)c3)cc1)[C@@H](CO)N2S(C)(=O)=O,nt,i,nt,i,i,i
Cc1cc(C)cc(N(C(=O)c2sc(C)nc2C)C(C(=O)NC(C)(C)C)c2ccncc2)c1 (stereo not given),i,i,i,i,43,i
CCCCNC(=S)N/N=C/C1=CCC2CC1C2(C)C (stereo not given),i,i,84.4,nt,nt,nt
C=C(C)CN(CC)C(=O)CSc1nc2ncc(Cl)cc2[nH]1,i,i,i,nt,nt,nt
CN/N=C/c1ccc(C#N)cc1,nt,i,i,i,43.0,i
COc1ccc(-c2csc(NC(=O)c3cccs3)c2C(=O)O)cc1OC,nt,nt,i,-34,i,i
O=C(O)CCN1C(=O)/C(=C\c2cccc(OCC(=O)Nc3ccc(Cl)cc3)c2)SC1=S,i,i,i,-29.6,i,i
COc1cc(C(=O)O/N=C2\C=CC(=O)C=C2C)cc(OC)c1OC,nt,nt,i,i,43,i
SMILES,Cneo AK release,PGC1a acetyl inh,HIV Env fusion,Ecoli rRNA inh,FGF22 binding,ERAP1 inh
O=C(O)Cc1sc(Nc2ccc(Cl)cc2)nc1-c1cccs1,nt,nt,i,i,1.4,i
Cc1cccn2cc(CNS(=O)(=O)c3ccc4ccccc4c3)nc12,i,i,?,i,i,i
O=C(Nc1cccc(Br)c1)c1ccc(CN2CCc3ccccc3C2)cc1,i,i,i,i,i,i
CCC(CC)c1nnc(NC(=O)c2ccc3ccccc3n2)s1,i,i,nt,nt,nt,nt
CC(C(=O)NC1C(=O)N2C(C(=O)O)=C(CSc3nnnn3C)CSC12)n1cc(Cl)cn1 (stereo not given),nt,i,i,i,43,i
CC(NCC(O)COc1ccc2ccccc2c1)c1ccccc1 (stereo not given),i,nt,65,i,i,i
COc1ccc(/C=N/NC(=O)c2cccnc2)cc1CN1CCCc2ccccc21,nt,nt,i,-28.0,i,i
Cc1ccc(S(=O)(=O)NCc2cn3c(C)csc3n2)cc1,nt,i,nt,nt,nt,nt
Cc1cc(-c2nnc(SCC(=O)Nc3nc(-c4ccccc4)cs3)o2)no1,i,i,i,i,i,i
Cc1nc2nc[nH]n2c(=O)c1NS(=O)(=O)c1ccc(F)cc1,nt,i,i,i,i,i
O=C(c1cccc(F)c1)N1CCCCN2[C@@H](CO)[C@H](c3ccc(-c4ccncc4)cc3)[C@@H]2C1,112,i,nt,i,i,i
CCCCCc1ccc(OCCCC[n+]2cccc(C)c2)c(CCCCC)c1,nt,i,56.3,i,nt,i
COc1ccc(OC)c(C(=O)NC(CC(N)=O)c2ccc(NCCN3CCCC3)c([N+](=O)[O-])c2)c1 (stereo not given),i,i,i,i,i,i
NS(=O)(=O)c1cccc(NC(=O)CSc2n[nH]c(-c3ccccc3Br)n2)c1,i,i,nt,i,1.9,i
CCCN(CC(=O)Nc1cc(Cl)ccc1Cl)C(=O)CN1C(=O)C2CCCCC2C1=O (stereo not given),i,nt,i,i,i,i
CCCn1c(C(O)c2ccc(OC)c(OC)c2)nc2ccccc21 (stereo not given),i,i,i,i,i,i
Cc1ccc2c(c1)C(=C(C#N)C#N)CCN2,nt,nt,76,i,i,i
O=C(c1ccc(Cl)cc1)C1CCCN(C(=O)/C=C/c2ccccn2)C1 (stereo not given),i,i,i,nt,43.8,i
Cc1cc(N/N=C/c2ccc(Cl)cc2)nc(NCc2ccccc2)n1,nt,nt,i,i,1.6,i
CCOC(=O)c1sc(=S)n(C)c1NC(=O)c1ccccc1,i,nt,i,nt,nt,nt
CCCCCc1ccc(OCCCC[n+]2ccc(C)cc2)c(CCCCC)c1,nt,i,55.2,i,i,i
Cc1cc(/C=C2/SC(=S)N(c3cccc(Cl)c3)C2=O)c(C)n1-c1cccnc1,i,i,i,nt,nt,nt
CCOC(=O)c1c(CSc2cccs2)n(C)c2cc(Br)c(O)c(CN(C)C)c12,i,i,85,i,i,i
O=C(Nc1ccnn1C1CCNCC1)c1ccc2c(c1)OCO2,i,i,i,i,i,i
COCC(=O)N1C[C@@H](C)[C@@H](OC)CN(C)C(=O)c2ccc(NC(=O)NC(C)C)cc2OC[C@@H]1C,i,i,nt,i,i,i
SMILES,Cneo AK release,PGC1a acetyl inh,HIV Env fusion,Ecoli rRNA inh,FGF22 binding,ERAP1 inh
COc1ccccc1C#Cc1ccc2c(c1)O[C@@H](CN(C)Cc1cccnc1)[C@H](C)CN([C@@H](C)CO)S2(=O)=O,i,44,nt,i,i,i
C[C@H](CO)N1C[C@H](C)[C@H](CN(C)Cc2ccccc2)OCCCC[C@H](C)Oc2ccc(NC(=O)Nc3ccc(F)cc3)cc2C1=O,i,i,56.1[16.7 µM],i,i,i
CC(C)(C)C(=O)Nc1ccc(NC(=O)c2ccco2)nc1,i,i,63,i,i,i
COc1ccccc1C(=O)Nc1nc2ccccc2s1,i,i,79.1,i,i,i
OCCN(Cc1ccccc1)CC1CCCCC1,i,56.6,i,nt,nt,nt
N#Cc1cc(C(=O)c2cc(Cl)ccc2O)cn(-c2ccccc2)c1=O,nt,nt,i,nt,nt,nt
COc1cc(/C=C/C(=O)OCC(=O)c2ccc3c(c2)NC(=O)CO3)ccc1OC(F)F,i,i,nt,i,i,37.2
